Data set [1] is described as follows: Phase I DDI study of abrocitinib with probenecid. It is filed as in vivo, human.
The conditions of data set [2]: cited from earlier work.
For data set [3], the system named is CYP3A4. As to conditions: data on file; cited from earlier work.
A short description of data set [4]: Safety across the three phase I DDI studies. The format is in vivo, human. The note with it: all three studies, healthy volunteers. In short, it runs like this: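 Safety population comprised all subjects receiving at least one dose of study medication. Adverse events were summarised descriptively.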
Data set [5] in a line: Phase I DDI study of abrocitinib with rifampin. It is filed as in vivo, human.
Data set [6] deals with CYP2B6. The note with it: data on file; cited from earlier work.
For data set [7] the following is noted: after a single oral dose of abrocitinib; ref data on file; cited from earlier work.
For data set [8] the following is noted: population analyses; ref data on file; cited from earlier work.
Data set [9] relates to cytochrome P450 (CYP) 2C19. As to conditions: CYP2C19; data on file; cited from earlier work.
For data set [10], the system named is CYP2C9. The note with it: data on file; cited from earlier work.
Data set [11] deals with organic anion transporter 3 (OAT3). As to conditions: in vitro transporter profiling; ref data on file; cited from earlier work.
Data set [12] in a line: Phase I DDI study of abrocitinib with fluvoxamine. It is filed as in vivo, human.
A short description of data set [13]: Single vs multiple-dose. As to conditions: for Mean (SD) plasma concentration: abrocitinib 200 mg once daily; for Contribution to the total active moiety (unbound, adjusted for relative potencies): at steady state with 200 mg QD dosing. The format is in vivo, human.
Data set [14] in a line: Phase I DDI study of abrocitinib with fluconazole. The format is in vivo, human.
The conditions of data set [15]: plasma protein binding; ref data on file; cited from earlier work.
Setting [16] is: Abrocitinib 100 mg single dose (n = 12), probenecid study.
Where [17] appears, read: Abrocitinib 200 mg single dose + Probenecid 1000 mg BID (n = 12).
Where [18] appears, read: with probenecid vs abrocitinib alone, active moiety unbound.
The mark [19] stands for this setting: Abrocitinib 100 mg single dose (n = 12), rifampin study.
Setting [20] is: Abrocitinib 200 mg single dose + Rifampin 600 mg QD (n = 12).
[21] abbreviates: with rifampin vs abrocitinib alone, active moiety unbound.
Setting [22] is: Abrocitinib 100 mg single dose (n = 12), fluvoxamine study.
[23] abbreviates: Abrocitinib 100 mg single dose + fluvoxamine 50 mg QD (n = 12).
[24] abbreviates: with fluvoxamine vs abrocitinib alone, active moiety unbound.
Where [25] appears, read: Abrocitinib 100 mg single dose (n = 12), fluconazole study.
[26] abbreviates: Abrocitinib 100 mg single dose + fluconazole 200 mg QD (n = 12).
The mark [27] stands for this setting: with fluconazole vs abrocitinib alone, active moiety unbound.
Setting [28] is: Probenecid 1000 mg BID (n = 12).

Structures are written as SMILES. Entries after “also recorded” stand apart in the source; their conditions may differ.

Consider `CCCS(=O)(=O)N[C@H]1C[C@@H](N(C)c2ncnc3[nH]ccc23)C1` [Abrocitinib, N-{cis-3-[Methyl(7H-pyrrolo[2,3-d]pyrimidin-4-yl)amino]cyclobutyl}propane-1-sulfo namide], for which the “Subjects with TEAEs” value in data set [1] (setting [16]) is recorded as 6 (50.0) n (%); in data set [1] (setting [17]) it was 5 (41.7) n (%); in data set [5] (setting [19]) it was 2 (16.7) n (%); in data set [5] (setting [20]), 4 (33.3) n (%); in [12] (setting [22]) it was 3 (25.0) n (%); in data set [12] (setting [23]), 6 (50.0) n (%). For the same molecule, the “Subjects with TEAEs” value was 2 (16.7) n (%) in data set [14] (setting [25]) and 7 (58.3) n (%) in data set [14] (setting [26]). For the same molecule, the “Subjects with TRAEs” value in [1] (setting [16]) is reported as 2 (16.7) n (%); in data set [1] (setting [17]), 4 (33.3) n (%); in data set [5] (setting [19]), 2 (16.7) n (%); in data set [5] (setting [20]), 4 (33.3) n (%); in [12] (setting [22]) it was 3 (25.0) n (%); in data set [12] (setting [23]) it was 3 (25.0) n (%). The “Subjects with TRAEs” value in data set [14] (setting [25]) was 2 (16.7) n (%); in [14] (setting [26]) it was 6 (50.0) n (%). In addition, the figures for the “Increase in Cmax” value in data set [1] (setting [18]), in data set [12] (setting [24]) and in data set [14] (setting [27]) were 1.2 fold, 1.8 fold and 1.9 fold, respectively. Besides, the “Parent drug excreted unchanged in the urine” value in [2] is reported as 1.0–4.4%. The “Contribution to abrocitinib metabolism” value in [3] was 11%; in [6], 6%; in [9] it was 53%; in data set [10], 30%. Further, in data set [4], the “Serious or severe adverse events” value was “No serious or severe adverse events”. Moreover, the “Decrease in AUCinf” value in data set [5] (setting [21]) was 87.6%. The “Decrease in Cmax” value in [5] (setting [21]) stood at 79.1%. For the same molecule, in data set [7], the “Share of circulating species” value is recorded as 26%. For the same molecule, the “Sex-related differences in pharmacokinetics” value in data set [8] is given as “no sex-related differences”. The “Substrate of OAT3” value in data set [11] is “not a substrate”. In addition, the “Increase in AUCinf” value in data set [12] (setting [24]) stood at 2.8 fold; in data set [14] (setting [27]) it was 4.8 fold. Moreover, the “Mean (SD) plasma concentration” value in data set [13] (before dosing on Day 2) was 9.16 (7.96) ng/mL; in data set [13] (before dosing on Day 3), 15.01 (21.38) ng/mL; in [13] (before dosing on Day 4), 14.95 (15.88) ng/mL. Also, the concentration at 24 h in data set [13] (human, plasma, oral, 200 mg) came out at 11.3 ng/mL. In data set [13] (once-daily administration, achieved by Day 3 of dosing), the “Time to steady-state plasma concentrations” value is reported as at most 48 h.
`CN(c1ncnc2[nH]ccc12)[C@H]1C[C@@H](NS(=O)(=O)CCCO)C1` [M1]: in [1] (setting [18]), the “Increase in Cmax” value was determined as 1.4 fold. In addition, the “Fraction unbound in plasma (fu)” value in data set [15] is 0.63. In addition, the “Share of circulating species” value in data set [7] is 11%. In data set [11], the “Substrate of OAT3” value was “substrates; also recorded: in part a substrate”. Also, the “Contribution to the total active moiety (unbound, adjusted for relative potencies)” value in [13] is ~ 10%.
Take `CC(O)CS(=O)(=O)N[C@H]1C[C@@H](N(C)c2ncnc3[nH]ccc23)C1` (stereo partly shown) [M2]: in [1] (setting [18]), the “Increase in AUCinf” value came to 2.2 fold and the “Increase in Cmax” value was 1.3 fold. In addition, in data set [15], the “Fraction unbound in plasma (fu)” value was 0.71. The “Share of circulating species” value in data set [7] is 12%. The “Substrate of OAT3” value in [11] is listed as “substrates; also recorded: in part a substrate”. The “Contribution to the total active moiety (unbound, adjusted for relative potencies)” value in [13] is ~ 30%.
For the molecule `CCCN(CCC)S(=O)(=O)c1ccc(C(=O)O)cc1` [Probenecid, reference compound], in data set [1] (setting [28]), the “Subjects with TEAEs” value is 2 (16.7) n (%) and the “Subjects with TRAEs” value is 2 (16.7) n (%).
For the molecule `CO[C@H]1/C=C/O[C@@]2(C)Oc3c(C)c(O)c4c(O)c(c(/C=N/N5CCN(C)CC5)c(O)c4c3C2=O)NC(=O)/C(C)=C\C=C\[C@H](C)[C@H](O)[C@@H](C)[C@@H](O)[C@@H](C)[C@H](OC(C)=O)[C@@H]1C` [Rifampin, reference compound], in data set [5] (Rifampin 600 mg QD (n = 12)), the “Subjects with TEAEs” value is listed as 10 (83.3) n (%) and the “Subjects with TRAEs” value is given as 10 (83.3) n (%).
